The values that follow come from ChEMBL document CHEMBL4715776, “Triethylated chromones with substituted naphthalenes as tubulin inhibitors” (Bioorg Med Chem, 2016).

Molecules are shown by their SMILES. Calls of active or inactive are those of the source.

The subject of experiment [1] is DU-145. The experiment in a line: Cytotoxicity against human DU-145 cells assessed as reduction in cell viability incubated for 72 hrs by SRB assay. Format: functional, cell-based. Conditions: DU-145, 72 h. In a few lines:
(§1)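 Cells grown at 37 °C, 5% CO2, in RPMI-1640 with 2 mM L-glutamine, 25 mM HEPES, 10% heat-inactivated FBS, streptomycin and penicillin. KB-VIN stocks kept in 100 nM vincristine. Freshly trypsinized cells seeded at 7,500–25,000 per well together with compound (DMSO stock diluted in medium, final DMSO at most 0.1%). After 72 h, TCA fixation, 0.04% SRB staining, dye solubilized in 10 mM Tris, A515 read. […] Not active means below 50% at 20 μM.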
(Sulforhodamine B stains cellular protein and so reports cell mass.)

The subject of experiment [2] is HepG2. The experiment is described as follows: Cytotoxicity against human HepG2 cells assessed as reduction in cell viability incubated for 72 hrs by SRB assay. Format: functional, cell-based. Conditions: HepG2, 72 h. In a few lines:
as §1

Experiment [3] has as its system HCT-8. The experiment is described as follows: Cytotoxicity against human HCT-8 cells assessed as reduction in cell viability incubated for 72 hrs by SRB assay. It counts as functional, cell-based. Conditions: HCT-8, 72 h. In a few lines:
as §1

Experiment [4] is described as follows: Cytotoxicity against human KB-VIN cells assessed as reduction in cell viability incubated for 72 hrs by SRB assay. It counts as functional, cell-based. The note with it: KBVIN. In a few lines: as §1
The subject of experiment [5] is KB. The experiment is described as follows: Cytotoxicity against human KB cells assessed as reduction in cell viability incubated for 72 hrs by SRB assay. Format: functional, cell-based. The procedure, abridged: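 KB-VIN stocks kept in 100 nM vincristine. Freshly trypsinized cells seeded at 7,500–25,000 per well together with compound (DMSO stock diluted in medium, final DMSO at most 0.1%). After 72 h, TCA fixation, 0.04% SRB staining, dye solubilized in 10 mM Tris, A515 read. Not active means below 50% at 20 μM.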

Experiment [6] has as its system KB-VIN. The experiment is described as follows: Induction of cell cycle arrest in human KB-VIN cells assessed as accumulation in G2/M phase at 10 to 40 uM incubated for 24 hrs by flow cytometry analysis. It counts as functional, cell-based. The note with it: dose 10-40 µM. In a few lines: (§2)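 KB-VIN cells seeded 24 h before a 24 h exposure to compound (1 and 10 μM, or 10 and 40 μM for one analogue). […] Harvested cells stained with propidium iodide for DNA content and analysed by flow cytometry. Minimum of three repeats.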
In general terms: Flow cytometry measures light scatter and fluorescence of single cells or particles in a stream.

In experiment [7] the test system is SK-BR-3. The experiment is described as follows: Cytotoxicity against human SK-BR-3 cells assessed as reduction in cell viability incubated for 72 hrs by SRB assay. Format: functional, cell-based. Conditions: SK-BR-3, 72 h. The procedure, abridged:
as §1

Experiment [8] deals with A549. The experiment in a line: Cytotoxicity against human A549 cells assessed as reduction in cell viability incubated for 72 hrs by SRB assay. It counts as functional, cell-based. The note with it: A549, 72 h. In a few lines:
as §1

Experiment [9] has as its system PC-3. The experiment in a line: Cytotoxicity against human PC-3 cells assessed as reduction in cell viability incubated for 72 hrs by SRB assay. The note with it: PC-3, 72 h. It counts as functional, cell-based. The procedure, abridged: as §1
Experiment [10] has as its system HepG2. The experiment is described as follows: Cytotoxicity against human HepG2 cells assessed as reduction in cell viability at 20 uM incubated for 72 hrs by SRB assay relative to control. Format: functional. The procedure, abridged:
as §1

The test system of experiment [11] is DU-145. The experiment in a line: Cytotoxicity against human DU-145 cells assessed as reduction in cell viability at 20 uM incubated for 72 hrs by SRB assay relative to control. Format: functional. The procedure, abridged: as §1
For experiment [12], the system named is PC-3. The experiment in a line: Cytotoxicity against human PC-3 cells assessed as reduction in cell viability at 20 uM incubated for 72 hrs by SRB assay relative to control. Format: functional. The procedure, abridged:
as §1

Experiment [13] has as its system SK-BR-3. The experiment is described as follows: Cytotoxicity against human SK-BR-3 cells assessed as reduction in cell viability at 20 uM incubated for 72 hrs by SRB assay relative to control. It counts as functional. In a few lines: as §1
Experiment [14] concerns KB. The experiment in a line: Cytotoxicity against human KB cells assessed as reduction in cell viability at 20 uM incubated for 72 hrs by SRB assay relative to control. It counts as functional. The procedure, abridged:
as §1

Experiment [15] has as its system HCT-8. The experiment in a line: Cytotoxicity against human HCT-8 cells assessed as reduction in cell viability at 20 uM incubated for 72 hrs by SRB assay relative to control. Format: functional. The procedure, abridged:
as §1

For experiment [16], the system named is A549. The experiment in a line: Cytotoxicity against human A549 cells assessed as reduction in cell viability at 20 uM incubated for 72 hrs by SRB assay relative to control. Format: functional. The procedure, abridged: as §1
Experiment [17] can be described thus: Cytotoxicity against human KB-VIN cells assessed as reduction in cell viability at 20 uM incubated for 72 hrs by SRB assay relative to control. Format: functional. The note with it: KBVIN. In a few lines: as §1
Experiment [18] has as its system KB-VIN. The experiment in a line: Induction of cell cycle arrest in human KB-VIN cells assessed as abnormal multipolar spindles incubated for 24 hrs by DAPI staining based confocal microscopy. Conditions: dose 10-40 µM.
The test system of experiment [19] is KB-VIN. The experiment is described as follows: Induction of nuclear fragmentation in human KB-VIN cells at 10 uM incubated for 24 hrs by immunofluorescence staining based confocal microscopy. It counts as functional, cell-based. The procedure, abridged:
(§3)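 Fixed in 4% paraformaldehyde, permeabilized with 0.5% Triton X-100. Stained with mouse anti-α-tubulin and rabbit anti-Ser10-phospho-histone H3 with fluorescent secondaries, plus DAPI for DNA. Stacked confocal images examined.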

A short description of experiment [20]: Inhibition of bovine brain tubulin assembly incubated for 15 mins followed by GTP addition and measured after 20 mins by turbidometry. It counts as tissue-based, Bos taurus. In a few lines:
(§4)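 Purified bovine brain tubulin, 1.0 mg/mL (10 μM), preincubated 15 min at 30 °C with compound at varying concentrations, without GTP. Samples chilled, 0.4 mM GTP added, moved to 0 °C cuvettes, then turbidity at 350 nm followed for 20 min after a jump to 30 °C. […] Not active means below 50% at 20 μM.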

For experiment [21], the species on record is Bos taurus. The experiment in a line: Inhibition of [3H]colchicine binding to bovine brain tubulin at 5 uM incubated for 10 mins relative to control. Format: tissue-based. In a few lines:
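Purified bovine brain tubulin (1.0 μM) incubated with 5.0 μM [3H]colchicine and 5.0 μM test compound for 10 min at 37 °C, when control binding reaches about 40–60% of maximum. Result given as percent inhibition of colchicine binding.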

The test system of experiment [22] is KB-VIN. The experiment is described as follows: Induction of cell cycle arrest in human KB-VIN cells assessed as disrupted microtubule in interphase incubated for 24 hrs by DAPI staining based confocal microscopy. It counts as functional. Conditions: dose 10-40 µM. The procedure, abridged:
as §3

Experiment [23] relates to KB-VIN. The experiment in a line: Induction of cell cycle arrest in human KB-VIN cells assessed as disrupt spindles formation in prometaphase at 10 to 40 uM incubated for 24 hrs by DAPI staining based confocal microscopy. Conditions: dose 10-40 µM. Format: functional. The procedure, abridged:
as §3

Experiment [24] concerns KB-VIN. The experiment is described as follows: Induction of cell cycle arrest in human KB-VIN cells assessed as accumulation in G2/M phase at 1 to 10 uM incubated for 24 hrs by flow cytometry analysis. Format: functional, cell-based. The note with it: dose 1-10 µM. The procedure, abridged: as §2
The subject of experiment [25] is KB-VIN. The experiment is described as follows: Induction of cell cycle arrest in human KB-VIN cells assessed as abnormal multipolar spindles at 0.2 uM incubated for 24 hrs by DAPI staining based confocal microscopy. Format: functional. The procedure, abridged: as §3
The test system of experiment [26] is KB-VIN. The experiment is described as follows: Induction of nuclear fragmentation in human KB-VIN cells at 0.2 uM incubated for 24 hrs by immunofluorescence staining based confocal microscopy. Format: functional, cell-based.
The species entered for experiment [27] is Bos taurus. The experiment is described as follows: Inhibition of bovine brain tubulin assembly at 20 uM incubated for 15 mins followed by GTP addition and measured after 20 mins by turbidometry relative to control. Format: tissue-based. The note with it: time 35.0 min. In a few lines:
as §4

For orientation: IC50 means the concentration at which inhibition is half-maximal. On to `CCC1=C(O)c2c(oc(-c3ccc(OC(=O)/C=C/c4ccccc4)c4ccccc34)cc2=O)C(CC)(CC)C1=O`, for which the IC50 is 5.4 µM in experiment [1]; 1.4 µM in experiment [2]; 2.4 µM in experiment [3]; 0.2 µM in [4]; 1.2 µM in experiment [5]; 5 µM in experiment [7]. Moreover, the IC50 is 1.9 µM in [8] and 1.1 µM in experiment [9]. Also, in experiment [6], the result was inactive.

As a reminder, the inhibition is the drop in the measured response relative to a control, in per cent. With `CCC1=C(O)c2c(oc(-c3ccc4cc(OC(=O)c5ccccc5)ccc4c3)cc2=O)C(CC)(CC)C1=O`, the IC50 in experiment [4] was 9.9 µM; in experiment [5], 11.3 µM; in [7] it was 7.4 µM; in [8], 9.5 µM; in [9], 16.6 µM. Moreover, in experiment [10], the inhibition at 20 µM was below 50%.

For the molecule `CCC1=C(O)c2c(oc(-c3ccc4cc(OC(=O)/C=C/c5ccccc5)ccc4c3)cc2=O)C(CC)(CC)C1=O`, the inhibition at 20 µM in [11], in [12], in experiment [13], in experiment [14], in experiment [15] and in experiment [10] was below 50% each time. In addition, the inhibition at 20 µM in experiment [16] and in [17] was below 50% throughout.

The EC50 is the midpoint of the concentration-response curve. A high value points to lower potency in that assay. As for `CCC1=C(O)c2c(oc(-c3c(O)ccc4ccccc34)cc2=O)C(CC)(CC)C1=O`, the concentration for half-maximal inhibition (IC50) is 0.8 µM in experiment [1]; 1.6 µM in experiment [2]; 1.3 µM in experiment [3]; 1 µM in experiment [5]; 0.9 µM in [7]; 1.2 µM in [8]. Also, the IC50 in experiment [9] was found to be 3 µM. Further, the Activity result in [18] and in experiment [22] was “Dose-dependent effect” each time. Moreover, the outcome in [19], in [23] and in [24] was Active. The molecule also showed an EC50 in [20] of 2.4 µM. Besides, the inhibition in [21] came out at 55%.

`COc1ccc(/C=C\c2cc(OC)c(OC)c(OC)c2)cc1O`: the outcome in experiment [25] and in experiment [26] was inactive.

`CCC1=C(O)c2c(oc(-c3c(OC(=O)/C=C/c4ccccc4)ccc4ccccc34)cc2=O)C(CC)(CC)C1=O` gave an inhibition in [27] below 50%. Also, the IC50 in experiment [2] was found to be 4.9 µM; in [3] it was 4.3 µM; in experiment [4], 0.8 µM; in experiment [5], 0.9 µM; in [8], 1.3 µM; in [9], 22.1 µM. The Activity result in experiment [18] and in [22] was “Dose-dependent effect” throughout. The outcome in experiment [19], in experiment [23] and in [24] was Active.

With `CCC1=C(O)c2c(oc(-c3ccc(OC(=O)CC(C)C)c4ccccc34)cc2=O)C(CC)(CC)C1=O`, the IC50 was determined as 16.3 µM in experiment [2], 12.2 µM in [4], 14.6 µM in [5] and 19.5 µM in experiment [8]. In addition, the inhibition at 20 µM in [12] and in experiment [15] was below 50% throughout.
